Screening results deposited in PubChem BioAssay by several laboratories.
Rows were chosen to be rich in hits. Some 2.1% of all compounds tested hit in one or more screens of this group.
DNMT1 block: human DNMT1 methyltransferase inhibitors, primary screen, biochemical, molecular beacon, fluorescence, HinP1I cleavage, uHTS | DNA (cytosine-5)-methyltransferase 1 (Homo sapiens), P26358 | inhibition (reported as % activation of signal), % at 10 µM | 360,000 tested, 0.83% active | AID 588458, 2011; in the data active = inhibition above about 50%
LMPTP inh: LMPTP phosphatase inhibitors, primary screen, biochemical, fluorescence intensity, uHTS; recombinant LMPTP-A, OMFP fluorogenic substrate; inhibition, % at 20 µM; 360,000 tested, 0.22% active; AID 651560, 2012;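 active = compounds that cut the enzyme signal by at least half of the control window in the single-dose screen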;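 also: plate controls were DMSO wells with enzyme plus substrate for no effect and substrate without enzyme for full effect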
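Buffer or medium: Bis-Tris pH 6.0, DTT, detergent; Assay system: LMPTP-A enzyme; Quantity: 0.625 nM enzyme; Detection: endpoint fluorescence intensity; Times: 50 min dark incubation at room temperature; Controls: substrate-only low control, DMSO enzyme-plus-substrate high control; Doses: single 20 µM dose; Read-out: percent inhibition versus substrate-only and uninhibited controls; Reagent: 400 µM OMFP.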
STEP block: STEP phosphatase inhibitors, primary screen, biochemical, fluorescence intensity, uHTS; 360,000 tested, 0.25% active; AID 588621, 2011; inhibition, % at 20 µM; recombinant STEP, OMFP fluorogenic substrate; Tyrosine-protein phosphatase non-receptor type 5 (Homo sapiens), P54829;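 active = inhibition at 20 µM, scaled per plate between control wells, above about 37%, limit read from the data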;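 also: 0% = DMSO with enzyme and substrate and 100% = substrate only without enzyme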
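Test system: STEP tyrosine phosphatase / Reagent: OMFP at 25 µM / Doses: 20 µM, 1% DMSO / Read-out: percent inhibition scaled to no-enzyme and uninhibited-enzyme controls, plate-pattern corrected / Detection: FITC-channel fluorescence of OMFP product / Medium: Bis-Tris buffer pH 6.0, 2.5 mM DTT, 0.005% Tween 20 / Schedule: 20 min at room temperature, dark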
GRK2 aptamer HTS: compounds blocking aptamer binding on GRK2 – biochemical, human GRK2, bead flow cytometry, HTS, primary screen | FAM-aptamer displacement from GRK2 | Beta-adrenergic receptor kinase 1 (Homo sapiens), P25098 | inhibition of aptamer binding, % at 10 µM | AID 488847, 2010 | 330,000 tested, 0.59% active;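 active = inhibition of aptamer binding above 40%, roughly 3 SD of noise, on plates passing a quality check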;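 also: median bead fluorescence of bound FAM aptamer so fluorescent compounds give negative values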
Target sequence (P25098 whole entry, looked up): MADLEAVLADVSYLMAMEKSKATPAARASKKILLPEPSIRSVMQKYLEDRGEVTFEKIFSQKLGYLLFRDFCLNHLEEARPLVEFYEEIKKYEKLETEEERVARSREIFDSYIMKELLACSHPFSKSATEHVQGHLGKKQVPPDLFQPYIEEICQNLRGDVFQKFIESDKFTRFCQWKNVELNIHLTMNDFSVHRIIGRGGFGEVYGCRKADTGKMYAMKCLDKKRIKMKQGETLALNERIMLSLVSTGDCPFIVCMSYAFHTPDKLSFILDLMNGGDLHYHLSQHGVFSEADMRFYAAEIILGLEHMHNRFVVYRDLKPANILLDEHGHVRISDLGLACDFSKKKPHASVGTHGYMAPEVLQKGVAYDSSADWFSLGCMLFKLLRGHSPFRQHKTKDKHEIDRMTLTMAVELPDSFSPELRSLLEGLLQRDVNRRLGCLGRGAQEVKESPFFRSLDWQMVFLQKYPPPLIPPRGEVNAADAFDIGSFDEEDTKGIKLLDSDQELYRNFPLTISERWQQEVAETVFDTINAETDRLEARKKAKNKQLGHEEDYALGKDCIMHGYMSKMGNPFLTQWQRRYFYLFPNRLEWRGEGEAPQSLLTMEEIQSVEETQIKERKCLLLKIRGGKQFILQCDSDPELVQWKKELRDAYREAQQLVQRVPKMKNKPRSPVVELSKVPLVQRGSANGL
Scp-1 inhibitor: Scp-1 phosphatase inhibitors, primary screen, biochemical, colorimetric, uHTS; Carboxy-terminal domain RNA polymerase II polypeptide A small phosphatase 1 (Homo …; Recombinant Scp1, phosphopeptide, malachite green phosphate absorbance; inhibition, % at 20 µM; 340,000 tested, 0.88% active;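 active = inhibition above about 50% at 20 µM, limit read from the data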;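 also: plate controls were DMSO wells with enzyme for no effect and wells lacking enzyme for full effect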
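Assay system: SCP-1 catalytic fragment, aa 76-261 | Buffer or medium: Tris acetate buffer pH 5.5 with MgCl2 and Tween-20 | Compound: One concentration, 20 µM, with 1.0% DMSO | Also added: Phospho 17-mer peptide substrate | Signal: Absorbance at 630 nm | Incubation: 45 min enzyme reaction at room temperature | Measure: % inhibition of SCP-1 phosphate liberation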
SUMO1-SIM PPI: modulators of SUMO1 protein-protein interactions, primary screen, biochemical, uHTS | SUMO1 binding to a labelled peptide, TR-FRET, 1 h | AID 602429, 2012 | Small ubiquitin-related modifier 1 (Homo sapiens), P63165 | inhibition, % at 20 µM | 360,000 tested, 0.33% active; in the data active = inhibition above about 37%
Scp1 confirm: Scp-1 phosphatase inhibitors, retest, confirmation, biochemical, colorimetric, single concentration | shares compounds with Scp-1 inhibitor | recombinant SCP-1 catalytic domain, phosphate release, malachite green absorbance | inhibition, % at 20 µM | 2,500 tested, 61% active;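 also: plate controls were DMSO with enzyme for no effect and buffer wells lacking enzyme for full effect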
MG interference: colorimetric readout interference by compounds, confirmation, artefact control for Scp-1 inhibitor project, biochemical, single concentration | shares compounds with Scp-1 inhibitor | 2,500 tested, under 10 active | apparent inhibition (interference), % at 20 µM | Colorimetric interference counterscreen, malachite green absorbance 630 nm | AID 540313, 2011;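 also: compounds added after enzyme reaction finished so only phosphate colour detection is probed; plate controls were DMSO wells with completed Scp-1 reaction for no effect and substrate wells lacking enzyme for full effect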
Scp-1 Tm shift: Scp-1 binding by thermal shift, confirmation, orthogonal assay for Scp-1 inhibitor project, biophysical, differential scanning fluorimetry; thermal shift relative to vanadate control, % at 40 µM; 1,500 tested, 25% active; shares compounds with Scp-1 inhibitor; AID 540329, 2011; Recombinant SCP1, Sypro Orange thermal shift Tm;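 active = substances whose mean melting-temperature shift, as a percentage of the reference inhibitor's shift, reaches about 5.3%, limit read from the data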;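 also: 0% = Tm of DMSO wells and 100% = Tm with sodium orthovanadate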
* marks the source's active call; other numbers are inactive results; nt = no result shown; ! = a repeat was not active.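 The calls were made as follows, unless noted: active = inhibition of at least 30% at 20 µM; inactive = the rest.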

SMILES	DNMT1 block	LMPTP inh	STEP block	GRK2 aptamer HTS	Scp-1 inhibitor	SUMO1-SIM PPI	Scp1 confirm	MG interference	others
Cc1cc(N2CCOCC2)n2nc(C)c(-c3ccccc3)c2n1	-1	0	-2	2	-6	-2	nt	nt
O=C(c1cc2cc(Br)ccc2oc1=O)N1CCN(c2ccccn2)CC1	2	0	-2	0	3	-7	nt	nt
O=C1NC(=O)C(c2ccccc2)(c2ccccc2)N1	1	-1	-3	1	85*!	5	-14	-9
COc1ccc(/C=C/c2ccc3ccccc3[n+]2C)cc1OC	-2	2	0	1	99*	-30	4	-6
CCOc1c(Br)cc(Br)cc1/C=C1\SC(N)=NC1=O	17	0	2	1	85*	3	9	-13
O=C(C[C@H]1C[C@@H]2c3cc(NC(=O)Nc4ccccc4)ccc3O[C@@H]2[C@@H](CO)O1)NCC1CC1	-7	-3	0	nt	nt	-3	nt	nt
Cc1ccc(O)c(C(=O)c2cnn(C(=O)COc3ccc(Cl)cc3)c2)c1	22	25	32	0	82*	1	73*	-13	Scp-1 Tm shift=-15
O=C(NN=C1CCCC1)c1cc(O)cc(O)c1	8	7	12	6	52*	38	53*	-1	Scp-1 Tm shift=-8
CCOC(=O)C1C(C(C)=O)=C(c2ccccc2)c2ccccc2N1S(=O)(=O)C(F)(F)F (stereo not given)	9	1	0	6	88*	-5	22	-23
O=C(NCc1cccc(Cl)c1)C1Cc2c(-c3ccccc3)ccnc2O1 (stereo not given)	4	2	0	nt	nt	-2	nt	nt
COCCN(C(=O)COC(=O)Cc1coc2cc3c(cc12)CCC3)c1c(N)n(Cc2ccccc2)c(=O)[nH]c1=O	31	18	24	19	67*	11	55*	-22	Scp-1 Tm shift=-25
COc1ccc(NC(C)=O)cc1NC(C)C(=O)Nc1ccc(S(=O)(=O)N2CCCCC2)cc1 (stereo not given)	-8	0	-1	0	5	0	nt	nt
CCc1nc2ccc(C(=O)Nc3cccc(NS(C)(=O)=O)c3)cn2c1N(C)CCN1CCOCC1	-36	1	1	nt	nt	-3	nt	nt
CCn1c(C)[n+](CCOC(C)=O)c2cc(Cl)c(Cl)cc21	1	-2	1	0	-1	3	nt	nt
CC(=O)c1cccc(NC(=O)CCc2nnc3ccc(NCc4ccco4)nn23)c1	8	7	5	7	59*	18	43*	-15	Scp-1 Tm shift=2
Cc1ccccc1S(=O)(=O)NC(=O)C1(C)CCN1C(=O)CC1CCCC1 (stereo not given)	6	-2	1	nt	nt	1	nt	nt
O=C(CSc1ncn(-c2ccccc2)n1)Nc1nc2c(s1)CCCC2	36	4	7	6	79*	11	64*	-8	Scp-1 Tm shift=-1
CCCN(CCC)S(=O)(=O)c1ccc(NC(=O)Cc2cccs2)cc1	13	4	2	4	61*	3	73*	-11	Scp-1 Tm shift=2
O=C(CCCSc1nc2ccccc2s1)Nc1nccs1	-3	0	-2	0	-8	-4	nt	nt
CC(=O)NC(CC(=O)OCC(=O)Nc1ccc2c(c1)OCO2)c1ccccc1 (stereo not given)	-2	-1	0	0	-12	-3	nt	nt
COc1ccc(N2CCN(C(CNC(=O)CC(C)(C)C)c3ccc4c(c3)OCO4)CC2)cc1 (stereo not given)	1	-1	1	1	64*	3	-10	-10
O=C1N/C(=C/c2cccn2-c2ccccc2)C(=O)N1Cc1ccccc1F	2	0	-1	2	4	-1	nt	nt
COc1ccc(C(C)(C)C)cc1NC(=O)COC(=O)CN1C(=O)NC2(CCCCC2C)C1=O (stereo not given)	-2	0	-1	1	-11	7	nt	nt
Cc1cccc(N2CCN(c3ccc(NC(=O)/C=C(/C(=O)O)c4ccccc4)cc3)CC2)c1	0	-1	2	1	58*	-1	72*	-10	Scp-1 Tm shift=-5
O=C(NCCc1ccccn1)C1CC(=O)N(Cc2ccccc2Cl)C1 (stereo not given)	-4	0	0	0	-7	2	-25	-15
SMILES	DNMT1 block	LMPTP inh	STEP block	GRK2 aptamer HTS	Scp-1 inhibitor	SUMO1-SIM PPI	Scp1 confirm	MG interference	others
O=C(N/N=C/c1cc(Br)cc(Br)c1O)c1ccncc1	nt	nt	nt	1	-3	nt	nt	nt
O=C(O)CCNc1ccc(Cl)cc1	19	1	1	18	52*	1	43*	-14	Scp-1 Tm shift=-21
CCNC(=O)C1(C)CCCN(C(=O)C2(c3ccc(Cl)cc3)CCCC2)C1 (stereo not given)	-1	1	3	nt	nt	0	nt	nt
COc1ccccc1C(=O)Nc1c2c(nn1-c1cccc(C)c1C)CS(=O)(=O)C2	4	-1	22	0	73*	18	46*	-14	Scp-1 Tm shift=-12
C=CCNC(=O)c1ccc(C2SCC(=O)N2Cc2ccco2)cc1 (stereo not given)	0	3	1	1	69*	-1	53*	-20	Scp-1 Tm shift=-3
C/C(=N\Nc1ccc(C(F)(F)F)cn1)c1ccc(S(=O)(=O)NCc2ccco2)cc1	3	-1	0	1	59*	-2	-3	-7
O=C(Nc1ccc(F)cc1)C(c1ccccc1OC(F)(F)F)N1CCN(c2cccc(C(F)(F)F)n2)CC1 (stereo not given)	nt	2	nt	nt	nt	-6	nt	nt
Cc1nnc(SCC(=O)NCc2ccco2)[nH]c1=O	20	-1	2	5	18	9	nt	nt
C[C@]12CC[C@H](O)C[C@@H]1CC[C@@H]1[C@@H]2CC[C@@]2(C)[C@H]1CCC(=O)[C@]21CCCO1	3	0	2	3	82*	1	-19	-16
